STAT3 inh = inhibitors of IL-6 induced STAT3 signaling; U3A cells, IL-6 STAT3-luciferase reporter, luminescence; host cell line lacks STAT1; inhibition, % at 5.5 µM; actives 0.89% (n = 190,000);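 active means inhibition above the mean inhibition across all screened compounds plus 3 SD, cut at about 44% in these data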
APP 5'UTR act = APP 5'UTR luciferase reporter activation; activation, % at 2 µM; actives 1% (n = 190,000); SH-SY5Y APP 5'UTR luciferase reporter, luminescence; zero percent = DMSO vehicle wells;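 active means activation above a set limit, based on mean plus 3 SD of controls, cut at about 140% in these data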
NF-kB expr up = compounds increasing NF-kB expression in human neuronal cells; NF-kB reporter expression; hits give high values; actives 1.6% (n = 190,000); fold change at 12.5 µM; AID 1239; in the data active means fold change above about 3.3
STAT1 inh-1 = STAT1 signaling inhibition. NIH 3T3 STAT1-luciferase reporter, IFN-gamma, luminescence. inhibition, % at 5.5 µM. actives 0.35% (n = 200,000);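 active means inhibition above a set limit, the mean inhibition across all tested compounds plus 3 SD, cut at about 34% in these data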
STAT3 activator = STAT3 signaling activation | U3A cells, IL-6 STAT3-luciferase reporter, luminescence; 100% = signal with IL-6 EC80 alone | activation (% of control), % at 5.6 µM | actives 0.91% (n = 190,000) | AID 871;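 active means activation above the screen-wide mean of compound activation plus 3 SD, cut at about 130% in these data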
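Material: STAT3-luciferase reporter U3A cells; Probe or stimulus: IL-6 (33 ng/mL); Incubation: compound pre-incubation 1 h before IL-6, then 6 h stimulation at 37 °C; Technique: luminescence from STAT3-driven luciferase reporter; Evaluation: % activation versus median of IL-6-stimulated wells; Controls: IL-6-only high control.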
STAT1 act = increases IFN-gamma driven STAT1 reporter signal; NIH 3T3 STAT1-luciferase reporter, luminescence; 100% = IFN-gamma alone, no compound; activation (% of control), % at 5.5 µM; actives 2.6% (n = 200,000); AID 932;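 active means activation above the screen-wide mean activation plus 3 SD, cut at about 130% in these data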
STAT1 inh-2 = STAT1 inhibition, confirmation assay; shares compounds with STAT1 inh-1; NIH 3T3 STAT1-luciferase reporter, IFN-gamma, luminescence; inhibition, % at 5.5 µM; actives 55% (n = 200); AID 1263;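 active means triplicate mean inhibition exceeding the hit cutoff computed for the primary STAT1 screen, cut at about 35% in these data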
NFkB inh STAT1ct = counter-screen for STAT1 inhibitors: NF-kappaB inhibition; shares compounds with STAT1 inh-1; HEK293T NF-kB luciferase reporter, TNF-alpha induced, luminescence; inhibition, % at 5.7 µM; actives 30% (n = 200); AID 1303;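 active means inhibition above the mean of solvent-only control wells plus 3 SD of those wells, cut at about 15% in these data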
STAT3 inh 2 = inhibits STAT3, counter-screen to STAT1 inhibitors; shares compounds with STAT1 inh-1; inhibition, % at 5.7 µM; actives 20% (n = 200); U3A cells, IL-6 STAT3 luciferase reporter, luminescence; cells lacking STAT1;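 active means inhibition above the mean of solvent-only control wells plus 3 SD, set per campaign, cut at about 25% in these data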
Large screens that a line does not name were inactive (follow-up assays come after a bar, where shown). An excerpt weighted towards active compounds, which were near 5.1% of everything screened.

C#Cc1ccc([C@H]2C=C(C(=O)OCC=C)O[C@@H](OCC)[C@@H]2CCCO)cc1	STAT1 inh-1 56 (no result: STAT3 inh, STAT3 activator) | STAT1 inh-2 36 | NFkB inh STAT1ct inactive | STAT3 inh 2 inactive
O=C(CCSc1ccccc1)N1CCOCC1	none
Cc1ccc(C(=O)Nc2cccc(N(C)S(C)(=O)=O)c2)cc1S(=O)(=O)Nc1ccccc1	STAT1 inh-1 40 | STAT1 inh-2 34 | NFkB inh STAT1ct inactive | STAT3 inh 2 inactive
C=CCn1c(CCCNC(=O)c2ccccc2OC)nc2ccccc21	none
N#C/C(C(=O)Oc1ccccc1)=C1/Nc2ccccc2-c2ccccc21	none
O=c1c2c3c(sc2ncn1/N=C/c1ccncc1)CCCC3	none
O=C(Nc1cc(C(=O)N2CCCC2)ccc1N1CCCC1)c1ccccc1F	STAT1 inh-1 51 | STAT1 inh-2 48 | NFkB inh STAT1ct inactive | STAT3 inh 2 inactive
CS(=O)(=O)c1nc(-c2ccccc2)cc(C(F)(F)F)n1	STAT1 inh-1 36 | STAT1 inh-2 47 | NFkB inh STAT1ct inactive | STAT3 inh 2 inactive
Cc1cc(C(=O)OCC(=O)NCc2ccco2)c(C)o1	none
CCNc1nc(NC(C)(C)C)nc(N2CCCCC2)n1	STAT1 inh-1 39 | STAT1 inh-2 inactive | NFkB inh STAT1ct inactive | STAT3 inh 2 inactive
O=C(CCl)N(c1ccccc1)c1ccccc1	STAT1 inh-1 36 | STAT1 inh-2 36 | NFkB inh STAT1ct 24 | STAT3 inh 2 inactive
O=C(N/N=C/c1ccc(OC(F)F)cc1)c1cccc(S(=O)(=O)N2CCOCC2)c1	none
Cc1noc(C)c1C(=O)Nc1ccc2c(c1)CCC2	none
COc1cccc(NC(=O)CSc2nnc(-c3cc(C)n(-c4ccccc4)c3C)o2)c1	STAT1 inh-1 40 | STAT1 inh-2 inactive | NFkB inh STAT1ct inactive | STAT3 inh 2 inactive
O=c1c2sc3ccccc3c2[nH]c(=S)n1CCN1CCOCC1	none
COc1cccc(C2c3[nH]c4ccccc4c3CCN2Cc2cnc(C)s2)c1OC (centres undefined)	STAT1 inh-1 60 (no result: NF-kB expr up) | STAT1 inh-2 inactive | NFkB inh STAT1ct inactive | STAT3 inh 2 inactive
COc1ccc(-c2nc(CCl)cs2)cc1	none
Cn1nnc2cc(C(=O)Nc3cccnc3)ccc21	none
Cc1cc(O)ccc1N1C(=O)c2cccc3cc([N+](=O)[O-])cc(c23)C1=O	STAT1 inh-1 46 | STAT1 inh-2 inactive | NFkB inh STAT1ct inactive | STAT3 inh 2 inactive
O=C(CSc1cccc[n+]1[O-])Nc1ccc([N+](=O)[O-])cc1Cl	none
O=C(Nc1ccc(N2CCOCC2)c(Cl)c1)c1ccc(Cl)cc1	none
Cc1ccc(NC2=NCC(=O)N2Cc2cccs2)cc1C	none
C(=N\N=C\c1cccnc1)/c1cccnc1	none
CCOC(=O)C(=CNc1cc(C)ccc1C)C(=O)OCC	STAT1 inh-1 37 | STAT1 inh-2 inactive | NFkB inh STAT1ct inactive | STAT3 inh 2 inactive
O=C(COC(=O)/C=C/c1cccs1)NC1CC1	none
C#Cc1ccc([C@@H]2C=C(C(=O)OCC=C)O[C@H](OCC)[C@H]2CCCO)cc1	STAT1 inh-1 37 (no result: STAT3 inh, STAT3 activator) | STAT1 inh-2 inactive | NFkB inh STAT1ct inactive | STAT3 inh 2 inactive
O=C(O)CS(=O)(=O)c1ccc(C(F)(F)F)cn1	none
Cc1c(C(=O)Nc2cccc(Cl)c2)c2ccccn2c1CCc1ccncc1	STAT1 inh-1 35 | STAT1 inh-2 inactive | NFkB inh STAT1ct inactive | STAT3 inh 2 inactive
Fc1ccc(-n2nnc(-c3cnc4ccccc4c3)n2)cc1	STAT1 inh-1 83 (no result: STAT3 inh, STAT3 activator) | STAT1 inh-2 inactive | NFkB inh STAT1ct 76 | STAT3 inh 2 78
COc1ccc(CC(=O)NNC(=S)Nc2ccccc2)cc1Cl	none
O=[N+]([O-])c1nn(-c2ccc3c(c2)OCCO3)n(O)c1=NCCCO	none
O=C(O)c1ccc(N/N=C/c2cc3c(cc2[N+](=O)[O-])OCO3)cc1	STAT1 inh-1 36 | STAT1 inh-2 65 | NFkB inh STAT1ct 45 | STAT3 inh 2 inactive
Cc1cc(C(=O)CSc2nncs2)c(C)n1Cc1ccco1	APP 5'UTR act 181, NF-kB expr up 4.7, STAT1 inh-1 35 | STAT1 inh-2 inactive | NFkB inh STAT1ct 20 | STAT3 inh 2 26
CCOC(=O)C(=CNc1cc(C)nn1-c1ccc(C)cc1)C(=O)OCC	STAT1 inh-1 69 | STAT1 inh-2 60 | NFkB inh STAT1ct 40 | STAT3 inh 2 inactive
Oc1cccc(/C=N/Nc2cccc3cccnc23)c1	APP 5'UTR act 227, NF-kB expr up 8.9, STAT1 inh-1 49 | STAT1 inh-2 inactive | NFkB inh STAT1ct inactive | STAT3 inh 2 inactive
COc1ccc(CC(=O)Nc2ccc(-c3cn4ccccc4n3)cc2)cc1OC	none
O=C1NC(=O)/C(=C\c2ccc(O)cc2O)S1	none
CCNC(=O)c1sc(-c2ccccc2)nc1C	none
CCCCCCC(=O)N(O)C1CC(=O)N(Cc2ccccc2)C1=O (centres undefined)	STAT1 inh-1 35 | STAT1 inh-2 inactive | NFkB inh STAT1ct inactive | STAT3 inh 2 inactive
O=C(c1nn(-c2ccccc2)c(=O)c2ccccc12)N1CCN(c2ncccn2)CC1	none
COc1ccccc1Nc1nc(-c2c(C)nc3ncccn23)cs1	STAT1 inh-1 39 | STAT1 inh-2 36 | NFkB inh STAT1ct inactive | STAT3 inh 2 30
COc1ccc(-c2[nH]ncc2CN2CCC(N3CCSCC3)CC2)cc1F	none
CCCc1ccc(OC(=O)c2cccs2)cc1	none
O=C(NCc1ccco1)/C(=C\C=C\c1ccccc1)NC(=O)c1ccccc1Br	none
CCn1c(=O)c2cc(C(=O)N3CCCC3)sc2c2ccccc21	STAT1 inh-1 56 (no result: STAT3 inh, STAT3 activator) | STAT1 inh-2 47 | NFkB inh STAT1ct inactive | STAT3 inh 2 inactive
Cc1ccccc1NC(=O)Nc1ccccc1Br	none
Cc1ccc(-n2nc(C(=O)O)c3ccccc3c2=O)cc1C	STAT1 inh-1 54 | STAT1 inh-2 49 | NFkB inh STAT1ct inactive | STAT3 inh 2 inactive
